From ChEMBL document CHEMBL1833793 (Bioorg Med Chem Lett, 2011)
The source made the active and inactive calls. The calls are words filed in the database; no cut-off is given here.

Assays:
[1] = Plasma concentration in cPP-induced feeding rat model at 3 mg/kg, po after 2 hrs; assay type: ADME, organism-based; design: dose 3 mg/kg, route oral
How it was run: (§1)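 Satellite rats (n = 2/dose) sampled each week alongside the cPP feeding test; Lu-series dosed po at 3, 10 or 30 mg/kg as suspension in 20% HP-β-cyclodextrin; plasma (ng/mL) and brain tissue (ng/g) levels taken at 1, 2, 4, 6 and 24 h post-dose; mean ± SD reported.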

[2] = Plasma concentration in cPP-induced feeding rat model at 30 mg/kg, po after 2 hrs; assay type: ADME, organism-based; design: dose 30 mg/kg, route oral
How it was run: (§2)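 Satellite rats (n = 2/dose per week), cannulated in the lateral cerebral ventricle for the feeding study, dosed orally at 3, 10 or 30 mg/kg as a suspension in 20% HP-β-cyclodextrin. Plasma was sampled 1, 2, 4, 6 or 24 h after dosing, alongside i.c.v. cPP (0.6 nmol) feeding tests. Values are given as mean with SD.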

[3] = Plasma clearance in Sprague-Dawley rat at 1 mg/kg, iv and 2 mg/kg, po by HPLC analysis; assay type: ADME, organism-based
How it was run: (§3)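 Male Sprague-Dawley rats (200–250 g, n = 2) with jugular and carotid cannulae, dosed 1 mg/kg iv and 2 mg/kg po in crossover after 24 h washout. Vehicle was 20% beta cyclodextrin, pH adjusted with methanesulfonic acid to give a solution. Automated serial blood sampling took 12 time points over 24 h. Plasma was quantified by HPLC-MS/MS, with noncompartmental analysis.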

[4] = Plasma concentration in cPP-induced feeding rat model at 30 mg/kg, po after 1 hr; assay type: ADME, organism-based; design: dose 30 mg/kg, route oral; how it was run: as §2
[5] = Plasma concentration in cPP-induced feeding rat model at 10 mg/kg, po after 4 hrs; assay type: ADME, organism-based; design: dose 10 mg/kg, route oral; how it was run: as §1
[6] = Plasma concentration in cPP-induced feeding rat model at 3 mg/kg, po after 1 hr; assay type: ADME, organism-based; design: dose 3 mg/kg, route oral; how it was run: as §1
[7] = species: Rattus norvegicus; experiment: Inhibition of food intake in rat after 24 hrs starvation; assay type: functional, organism-based
[8] = Plasma concentration in cPP-induced feeding rat model at 10 mg/kg, po after 1 hr; assay type: ADME, organism-based; design: dose 10 mg/kg, route oral; how it was run: as §1
[9] = target: Neuropeptide Y receptor type 4 (Homo sapiens, UniProt P50391); experiment: Antagonist activity at human NPY4 receptor assessed as calcium mobilization by FLIPR assay; assay type: functional
[10] = Drug uptake in brain of cPP-induced feeding rat model at 30 mg/kg, po after 2 hrs; assay type: ADME, organism-based; design: dose 30 mg/kg, route oral; conditions: read-out: Drug uptake; how it was run: as §1
[11] = target: T1, Cytochrome P450 1A2 (Homo sapiens, UniProt P05177); experiment: Inhibition of CYP1A2; assay type: ADME
T1 sequence (P05177 whole entry): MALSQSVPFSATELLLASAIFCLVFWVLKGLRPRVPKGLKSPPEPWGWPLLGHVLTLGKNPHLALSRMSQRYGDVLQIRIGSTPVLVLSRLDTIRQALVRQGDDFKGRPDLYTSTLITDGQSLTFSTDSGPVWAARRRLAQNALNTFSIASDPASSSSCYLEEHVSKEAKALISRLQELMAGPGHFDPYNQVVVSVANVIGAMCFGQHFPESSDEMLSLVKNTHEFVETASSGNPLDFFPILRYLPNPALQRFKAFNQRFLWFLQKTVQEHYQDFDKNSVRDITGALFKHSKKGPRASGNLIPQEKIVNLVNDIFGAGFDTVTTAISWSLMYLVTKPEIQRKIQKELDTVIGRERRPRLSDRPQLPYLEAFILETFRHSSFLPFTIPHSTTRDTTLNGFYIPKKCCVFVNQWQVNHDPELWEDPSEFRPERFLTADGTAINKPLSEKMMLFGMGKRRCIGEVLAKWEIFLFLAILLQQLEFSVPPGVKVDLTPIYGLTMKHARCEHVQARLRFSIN

[12] = Half life in mouse at 1 mg/kg, iv and 2 mg/kg, po by HPLC analysis; assay type: ADME, organism-based; conditions: in vivo
[13] = Drug uptake in brain of cPP-induced feeding rat model at 3 mg/kg, po after 1 hr; assay type: ADME, organism-based; design: dose 3 mg/kg, route oral; conditions: read-out: Drug uptake; how it was run: as §1
[14] = Volume of distribution at steady state in Sprague-Dawley rat at 1 mg/kg, iv and 2 mg/kg, po by HPLC analysis; assay type: ADME, organism-based; conditions: in vivo, read-out: Vdss; how it was run: as §3
[15] = target: T2, Neuropeptide Y receptor type 5 (Homo sapiens, UniProt Q15761); experiment: Binding affinity to human NPY5 receptor
T2 sequence (Q15761 whole entry): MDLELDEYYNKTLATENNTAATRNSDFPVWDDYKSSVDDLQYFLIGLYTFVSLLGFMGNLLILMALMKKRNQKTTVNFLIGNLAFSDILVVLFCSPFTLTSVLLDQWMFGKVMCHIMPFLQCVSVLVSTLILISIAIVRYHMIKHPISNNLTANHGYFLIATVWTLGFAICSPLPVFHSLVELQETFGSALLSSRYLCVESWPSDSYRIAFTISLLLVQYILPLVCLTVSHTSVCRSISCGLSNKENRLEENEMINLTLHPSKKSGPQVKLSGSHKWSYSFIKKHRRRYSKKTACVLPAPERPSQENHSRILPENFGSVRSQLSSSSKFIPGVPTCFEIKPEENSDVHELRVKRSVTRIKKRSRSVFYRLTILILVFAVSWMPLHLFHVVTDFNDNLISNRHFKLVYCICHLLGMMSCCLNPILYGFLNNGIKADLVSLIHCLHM

[16] = target: T3, Neuropeptide Y receptor type 2 (Homo sapiens, UniProt P49146); experiment: Antagonist activity at human NPY2 receptor assessed as calcium mobilization by FLIPR assay; assay type: functional
T3 sequence (P49146 whole entry): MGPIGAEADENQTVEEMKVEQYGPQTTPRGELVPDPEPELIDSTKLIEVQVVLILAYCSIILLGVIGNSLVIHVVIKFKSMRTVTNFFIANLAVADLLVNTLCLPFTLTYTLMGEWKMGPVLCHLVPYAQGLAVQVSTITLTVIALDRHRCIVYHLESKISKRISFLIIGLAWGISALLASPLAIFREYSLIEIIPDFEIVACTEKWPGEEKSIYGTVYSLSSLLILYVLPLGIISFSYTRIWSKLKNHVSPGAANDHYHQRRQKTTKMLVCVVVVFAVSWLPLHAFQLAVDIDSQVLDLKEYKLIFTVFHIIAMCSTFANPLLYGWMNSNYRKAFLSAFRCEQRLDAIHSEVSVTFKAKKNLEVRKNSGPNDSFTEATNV

[17] = Volume of distribution at steady state in mouse at 1 mg/kg, iv and 2 mg/kg, po by HPLC analysis; assay type: ADME, organism-based; conditions: in vivo, read-out: Vdss

Chain of Neuropeptide Y receptor type 4 (P50391 whole entry): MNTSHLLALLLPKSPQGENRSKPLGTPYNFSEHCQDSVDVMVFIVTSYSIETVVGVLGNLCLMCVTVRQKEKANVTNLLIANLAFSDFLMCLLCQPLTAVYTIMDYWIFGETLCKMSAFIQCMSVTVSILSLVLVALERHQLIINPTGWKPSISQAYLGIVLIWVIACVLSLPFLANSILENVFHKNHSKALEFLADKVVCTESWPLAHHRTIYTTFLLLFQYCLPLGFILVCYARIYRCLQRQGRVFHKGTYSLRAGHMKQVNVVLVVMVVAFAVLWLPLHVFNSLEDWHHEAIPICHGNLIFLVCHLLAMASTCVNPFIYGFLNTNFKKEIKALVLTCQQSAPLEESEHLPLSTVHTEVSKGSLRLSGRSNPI

concentration at 2 h [1]: 87 ng/mL | concentration at 2 h [2]: 337 ng/mL | clearance [3]: 18.3 mL/min/kg | concentration at 1 h [4]: 267 ng/mL | concentration at 4 h [5]: 141 ng/mL | concentration at 1 h [6]: 54 ng/mL | concentration at 1 h [8]: 159 ng/mL | IC50 [9]: > 1000 nM | concentration at 2 h [10]: 319 ng/g | IC50 [11]: > 10000 nM | half-life [12]: 8.2 h | concentration at 1 h [13]: 54 ng/g | Vd [14]: 3.3 L/kg | Ki [15]: 1.5 nM | IC50 [16]: > 1000 nM | Vd [17]: 3.6 L/kg
Structure (SMILES): CS(=O)(=O)NC[C@H]1CC[C@H](Nc2nc3c(s2)CCSc2ccccc2-3)CC1
inhibition [7]: inactive
